Columns and labels:
[1] = biological target: T1, Adrenergic receptor alpha-1 (Rattus norvegicus, UniProt P15823+P23944+P43140); assay: Binding affinity for Alpha-1 adrenergic receptor in rat cortex membranes using [3H]-prazosin as radioligand; type: cell membranes
T1 sequence (P15823 whole entry): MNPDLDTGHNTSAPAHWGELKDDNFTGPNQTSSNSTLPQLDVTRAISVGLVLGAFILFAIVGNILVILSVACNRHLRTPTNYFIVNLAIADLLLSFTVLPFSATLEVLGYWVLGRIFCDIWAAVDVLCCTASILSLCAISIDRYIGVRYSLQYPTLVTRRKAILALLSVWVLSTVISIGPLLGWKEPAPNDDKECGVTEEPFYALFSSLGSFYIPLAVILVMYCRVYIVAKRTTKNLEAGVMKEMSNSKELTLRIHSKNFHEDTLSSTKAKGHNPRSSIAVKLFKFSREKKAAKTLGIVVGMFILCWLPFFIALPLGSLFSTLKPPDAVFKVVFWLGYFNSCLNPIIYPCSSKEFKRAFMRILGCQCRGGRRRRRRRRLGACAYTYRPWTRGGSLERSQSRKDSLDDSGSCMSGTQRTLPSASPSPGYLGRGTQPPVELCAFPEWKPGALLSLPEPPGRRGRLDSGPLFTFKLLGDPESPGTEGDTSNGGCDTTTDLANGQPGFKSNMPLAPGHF
T1 sequence (P23944 whole entry): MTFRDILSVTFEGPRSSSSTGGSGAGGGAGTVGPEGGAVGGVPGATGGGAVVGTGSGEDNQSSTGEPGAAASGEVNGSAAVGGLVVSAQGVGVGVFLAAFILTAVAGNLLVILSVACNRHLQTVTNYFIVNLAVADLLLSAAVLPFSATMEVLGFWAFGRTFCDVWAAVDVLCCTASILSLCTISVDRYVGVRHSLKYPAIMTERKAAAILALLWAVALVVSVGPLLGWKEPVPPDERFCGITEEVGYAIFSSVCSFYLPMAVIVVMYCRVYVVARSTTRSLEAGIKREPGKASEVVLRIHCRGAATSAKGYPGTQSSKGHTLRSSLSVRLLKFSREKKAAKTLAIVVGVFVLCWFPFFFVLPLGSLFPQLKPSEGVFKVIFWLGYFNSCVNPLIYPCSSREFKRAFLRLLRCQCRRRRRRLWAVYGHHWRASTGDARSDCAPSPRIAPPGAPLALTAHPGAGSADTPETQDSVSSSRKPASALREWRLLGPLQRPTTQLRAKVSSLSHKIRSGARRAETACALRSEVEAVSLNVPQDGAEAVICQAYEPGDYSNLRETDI
T1 sequence (P43140 whole entry): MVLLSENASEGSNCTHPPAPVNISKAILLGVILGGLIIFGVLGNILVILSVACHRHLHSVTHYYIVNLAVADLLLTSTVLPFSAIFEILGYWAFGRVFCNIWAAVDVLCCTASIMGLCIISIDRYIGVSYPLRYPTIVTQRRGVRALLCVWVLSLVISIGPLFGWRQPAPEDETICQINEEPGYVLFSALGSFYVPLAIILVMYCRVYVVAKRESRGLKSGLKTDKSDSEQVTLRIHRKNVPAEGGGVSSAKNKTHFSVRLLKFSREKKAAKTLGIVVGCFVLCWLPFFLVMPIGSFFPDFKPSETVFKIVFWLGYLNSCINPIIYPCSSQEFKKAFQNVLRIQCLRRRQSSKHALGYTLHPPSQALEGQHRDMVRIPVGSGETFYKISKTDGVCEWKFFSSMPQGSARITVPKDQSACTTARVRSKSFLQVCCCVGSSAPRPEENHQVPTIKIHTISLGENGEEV

[2] = biological target: T2, 5-hydroxytryptamine receptor 1A (Rattus norvegicus, UniProt P19327); assay: Displacement of [3H]8-OH-DPAT from 5-hydroxytryptamine 1A receptor of rat cortex membranes; type: cell membranes, Membrane
T2 sequence (P19327 whole entry): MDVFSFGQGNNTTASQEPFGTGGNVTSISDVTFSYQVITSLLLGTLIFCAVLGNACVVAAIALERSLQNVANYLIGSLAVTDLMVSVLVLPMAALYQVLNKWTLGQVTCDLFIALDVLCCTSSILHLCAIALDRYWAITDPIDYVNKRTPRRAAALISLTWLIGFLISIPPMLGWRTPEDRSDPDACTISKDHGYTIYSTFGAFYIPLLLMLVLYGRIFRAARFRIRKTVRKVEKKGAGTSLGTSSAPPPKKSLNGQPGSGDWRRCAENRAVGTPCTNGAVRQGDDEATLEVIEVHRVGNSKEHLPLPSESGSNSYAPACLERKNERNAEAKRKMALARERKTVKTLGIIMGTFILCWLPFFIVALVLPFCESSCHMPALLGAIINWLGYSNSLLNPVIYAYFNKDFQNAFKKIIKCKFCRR
In short: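 Competition binding with seven drug concentrations, each in triplicate, across three separate experiments. IC50 values were converted to Ki by the Cheng–Prusoff equation, Ki = IC50/(1 + [L]/Kd), where [L] is the radioligand concentration and Kd its dissociation constant. Ki is reported as mean ± SD.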

[3] = biological target: T3, Adrenergic receptor alpha-2 (Rattus norvegicus, UniProt P22086+P19328+P22909); assay: Binding affinity for Alpha-2 adrenergic receptor in rat cortex membranes using [3H]rauwolscine as radioligand; type: cell membranes
T3 sequence (P22086 whole entry): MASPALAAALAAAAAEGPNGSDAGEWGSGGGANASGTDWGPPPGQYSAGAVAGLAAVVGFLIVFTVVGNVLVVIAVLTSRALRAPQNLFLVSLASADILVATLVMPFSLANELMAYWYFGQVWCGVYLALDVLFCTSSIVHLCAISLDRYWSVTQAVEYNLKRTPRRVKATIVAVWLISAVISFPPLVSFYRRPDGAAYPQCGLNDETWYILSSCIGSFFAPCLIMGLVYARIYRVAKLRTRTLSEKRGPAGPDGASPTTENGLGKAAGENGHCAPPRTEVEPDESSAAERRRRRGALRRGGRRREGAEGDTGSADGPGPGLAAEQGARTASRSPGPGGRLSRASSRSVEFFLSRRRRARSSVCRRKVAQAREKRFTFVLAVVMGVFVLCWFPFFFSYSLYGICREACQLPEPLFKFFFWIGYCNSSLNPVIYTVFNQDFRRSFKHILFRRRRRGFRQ
T3 sequence (P19328 whole entry): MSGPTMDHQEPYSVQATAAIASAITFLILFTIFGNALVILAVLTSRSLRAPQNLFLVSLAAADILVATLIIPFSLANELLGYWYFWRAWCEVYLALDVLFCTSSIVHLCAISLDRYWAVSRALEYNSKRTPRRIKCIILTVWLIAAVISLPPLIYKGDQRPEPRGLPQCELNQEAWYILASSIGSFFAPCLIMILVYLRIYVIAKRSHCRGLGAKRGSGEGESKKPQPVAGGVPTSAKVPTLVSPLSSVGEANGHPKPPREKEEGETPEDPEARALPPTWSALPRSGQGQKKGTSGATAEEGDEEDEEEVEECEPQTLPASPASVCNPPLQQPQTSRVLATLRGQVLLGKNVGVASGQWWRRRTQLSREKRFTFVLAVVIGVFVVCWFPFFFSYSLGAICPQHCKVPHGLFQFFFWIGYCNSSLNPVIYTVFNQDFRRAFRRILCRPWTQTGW
T3 sequence (P22909 whole entry): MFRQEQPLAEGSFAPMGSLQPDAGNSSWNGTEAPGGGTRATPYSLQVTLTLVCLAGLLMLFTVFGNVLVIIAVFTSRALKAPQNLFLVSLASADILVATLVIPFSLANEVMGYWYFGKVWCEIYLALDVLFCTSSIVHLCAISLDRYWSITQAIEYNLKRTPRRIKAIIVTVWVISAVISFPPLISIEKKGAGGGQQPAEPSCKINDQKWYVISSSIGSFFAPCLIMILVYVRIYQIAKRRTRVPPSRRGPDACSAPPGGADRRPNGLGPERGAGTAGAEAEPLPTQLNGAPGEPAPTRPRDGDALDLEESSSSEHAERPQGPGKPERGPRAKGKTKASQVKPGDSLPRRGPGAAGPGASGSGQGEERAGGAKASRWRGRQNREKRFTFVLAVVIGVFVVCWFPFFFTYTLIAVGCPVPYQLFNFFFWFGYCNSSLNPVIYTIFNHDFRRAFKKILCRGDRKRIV

[4] = biological target: Adrenergic receptor alpha-1 (Rattus norvegicus) (UniProt P15823+P23944+P43140)
[5] = biological target: T1, Adrenergic receptor alpha-1; assay: Intrinsic activity towards Alpha-1 adrenergic receptor by the displacement of [3H]prazosin from rat cerebral cortex membrane in presence of 1 nM GTP.; type: tissue-based
[6] = biological target: T1, Adrenergic receptor alpha-1; assay: Intrinsic activity towards Alpha-1 adrenergic receptor by the displacement of [3H]prazosin from rat cerebral cortex membrane in absence of 1 nM GTP; type: tissue-based

Compound | Ki [1] | Ki [2] | Ki [3] | GTP shift [4] | Ki [5] | Ki [6]
COc1ccccc1OCCN1CCN(c2cnn(CCCCCCCN3CCN(c4ccccc4OC)CC3)c(=O)c2Cl)CC1 | 1.45 nM |  |  |  |  | 
CCOc1ccccc1N1CCN(CCCCCCCn2ncc(Cl)c(N3CCN(C(=O)c4ccco4)CC3)c2=O)CC1 | 0.23 nM | 0.35 nM | 0.8 nM |  |  | 
CCOc1ccccc1N1CCN(CCCCCCCn2ncc(N3CCN(CC4COc5ccccc5O4)CC3)c(Cl)c2=O)CC1 (configuration not stated) | 0.42 nM | 49.8 nM | 2.16 nM |  |  | 
CCOc1ccccc1OCCN1CCN(c2cnn(CCCCCCCN3CCN(c4ccccc4OCC)CC3)c(=O)c2Cl)CC1 |  | 1.32 nM |  |  |  | 
COc1ccccc1N1CCN(CCCCCCCn2ncc(N3CCN(CC4COc5ccccc5O4)CC3)c(Cl)c2=O)CC1 (configuration not stated) | 1.68 nM | 11.1 nM | 0.85 nM |  |  | 
CC(C)Oc1ccccc1N1CCN(CCCCCCCn2ncc(Cl)c(N3CCN(C(=O)c4ccco4)CC3)c2=O)CC1 | 0.08 nM | 1.16 nM | 0.66 nM |  |  | 
CC(C)Oc1ccccc1N1CCN(CCCCCCCn2ncc(N3CCN(CC4COc5ccccc5O4)CC3)c(Cl)c2=O)CC1 (configuration not stated) | 0.31 nM | 2.47 nM | 3.34 nM | 1.4 | 0.33 nM | 0.23 nM
CCOc1ccccc1N1CCN(CCCCCCCn2ncc(Cl)c(N3CCN(CC4COc5ccccc5O4)CC3)c2=O)CC1 (configuration not stated) | 0.43 nM | 1.02 nM | 2.4 nM |  |  | 
COc1cc2nc(N3CCN(C(=O)c4ccco4)CC3)nc(N)c2cc1OC |  |  |  | 1.2 |  | 
COc1ccccc1N1CCN(CCCCCCCn2ncc(Cl)c(N3CCN(C(=O)c4ccco4)CC3)c2=O)CC1 | 0.37 nM | 0.42 nM | 1.23 nM |  |  | 
COc1ccccc1N1CCN(CCCCCCCn2ncc(Cl)c(N3CCN(CC4COc5ccccc5O4)CC3)c2=O)CC1 (configuration not stated) | 0.54 nM | 0.4 nM | 1.45 nM |  |  | 
CC(C)Oc1ccccc1N1CCN(CCCCCCCn2ncc(N3CCN(C(=O)c4ccco4)CC3)c(Cl)c2=O)CC1 |  | 0.9 nM |  | 1.7 | 0.081 nM | 0.047 nM
CC(C)Oc1ccccc1N1CCN(CCCCCCCn2ncc(Cl)c(N3CCN(CC4COc5ccccc5O4)CC3)c2=O)CC1 (configuration not stated) | 0.32 nM | 1.52 nM | 13.4 nM |  |  | 
CCOc1ccccc1OCCN1CCN(c2cnn(CCCCCCCN3CCN(c4ccccc4OC)CC3)c(=O)c2Cl)CC1 |  | 0.82 nM |  |  |  | 
CCOc1ccccc1OCCN1CCN(c2cnn(CCCCCCCN3CCN(c4ccccc4OC(C)C)CC3)c(=O)c2Cl)CC1 |  | 2.54 nM |  | 0.8 | 0.22 nM | 0.28 nM
